According to ChEMBL document CHEMBL1142695, “Discovery of functionally selective 7,8,9,10-tetrahydro-7,10-ethano-1,2,4-triazolo[3,4-a]phthalazines as GABA A receptor agonists at the alpha3 subunit” (J Med Chem, 2005):

What was measured:
Format in all cases: cell-based
[1] = biological target: T1, GABA-A receptor; alpha-2/beta-3/gamma-2 (Homo sapiens, UniProt P18507+P28472+P47869); assay: Inhibition of [3H]Ro-151788 binding to recombinant human gamma-aminobutyric acid A receptor alpha-2-beta-3-gamma-2 subtype expressed in L (tk-) cells
T1 sequence (P18507 whole entry): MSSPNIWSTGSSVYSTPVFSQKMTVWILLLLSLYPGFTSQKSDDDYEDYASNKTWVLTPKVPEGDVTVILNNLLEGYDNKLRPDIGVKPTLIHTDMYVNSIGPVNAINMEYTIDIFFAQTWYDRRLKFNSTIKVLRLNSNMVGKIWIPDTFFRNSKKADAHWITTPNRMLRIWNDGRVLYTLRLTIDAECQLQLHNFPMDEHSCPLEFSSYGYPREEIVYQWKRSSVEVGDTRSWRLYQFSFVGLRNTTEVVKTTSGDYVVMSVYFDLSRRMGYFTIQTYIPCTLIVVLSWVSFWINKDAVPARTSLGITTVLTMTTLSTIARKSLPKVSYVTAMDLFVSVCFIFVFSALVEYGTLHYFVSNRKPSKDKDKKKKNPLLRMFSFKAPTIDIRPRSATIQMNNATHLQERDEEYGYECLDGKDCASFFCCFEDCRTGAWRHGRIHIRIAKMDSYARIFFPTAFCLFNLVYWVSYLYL
T1 sequence (P28472 whole entry): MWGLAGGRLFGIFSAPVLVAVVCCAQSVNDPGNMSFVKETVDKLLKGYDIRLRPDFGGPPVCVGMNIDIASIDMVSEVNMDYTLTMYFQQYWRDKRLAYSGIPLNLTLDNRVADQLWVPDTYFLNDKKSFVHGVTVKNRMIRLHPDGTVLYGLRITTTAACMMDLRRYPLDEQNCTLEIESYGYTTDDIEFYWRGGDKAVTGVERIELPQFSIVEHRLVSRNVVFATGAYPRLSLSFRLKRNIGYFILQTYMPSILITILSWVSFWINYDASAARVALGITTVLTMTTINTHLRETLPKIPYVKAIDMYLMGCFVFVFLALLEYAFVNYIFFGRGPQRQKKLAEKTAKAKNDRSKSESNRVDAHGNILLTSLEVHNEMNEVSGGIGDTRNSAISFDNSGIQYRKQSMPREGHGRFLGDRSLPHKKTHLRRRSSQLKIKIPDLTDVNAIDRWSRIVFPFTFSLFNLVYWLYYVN
T1 sequence (P47869 whole entry): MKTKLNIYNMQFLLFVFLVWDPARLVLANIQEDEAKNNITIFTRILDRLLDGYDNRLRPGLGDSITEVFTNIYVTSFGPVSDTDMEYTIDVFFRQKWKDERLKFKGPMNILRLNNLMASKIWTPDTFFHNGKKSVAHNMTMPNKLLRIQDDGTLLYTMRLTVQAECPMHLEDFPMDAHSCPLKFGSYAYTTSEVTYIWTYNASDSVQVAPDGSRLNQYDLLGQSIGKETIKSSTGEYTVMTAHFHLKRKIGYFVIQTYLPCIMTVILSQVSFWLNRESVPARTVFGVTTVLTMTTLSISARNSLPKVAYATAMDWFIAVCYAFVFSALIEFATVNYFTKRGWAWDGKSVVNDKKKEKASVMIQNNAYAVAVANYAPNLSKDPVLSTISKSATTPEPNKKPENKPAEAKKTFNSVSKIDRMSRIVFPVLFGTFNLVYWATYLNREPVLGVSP

[2] = biological target: T2, GABA-A receptor; alpha-1/beta-3/gamma-2 (Homo sapiens, UniProt P14867+P18507+P28472); assay: Inhibition of [3H]Ro-151788 binding to recombinant human gamma-aminobutyric-acid A receptor alpha-1-beta-3-gamma-2 subtype expressed in L (tk-) cells
T2 sequence (P14867 whole entry): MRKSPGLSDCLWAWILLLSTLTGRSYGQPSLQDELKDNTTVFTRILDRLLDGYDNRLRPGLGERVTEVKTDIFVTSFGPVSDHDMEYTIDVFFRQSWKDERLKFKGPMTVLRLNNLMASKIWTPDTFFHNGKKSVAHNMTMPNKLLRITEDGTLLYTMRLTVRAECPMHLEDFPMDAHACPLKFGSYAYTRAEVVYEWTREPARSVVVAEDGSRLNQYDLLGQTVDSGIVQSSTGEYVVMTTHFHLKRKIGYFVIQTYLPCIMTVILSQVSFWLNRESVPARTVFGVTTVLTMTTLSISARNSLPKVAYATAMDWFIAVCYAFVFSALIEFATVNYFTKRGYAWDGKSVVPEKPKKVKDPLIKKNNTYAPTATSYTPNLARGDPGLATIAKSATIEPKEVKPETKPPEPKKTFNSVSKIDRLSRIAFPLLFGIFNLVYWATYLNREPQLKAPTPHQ
T2 sequence (P18507 whole entry): T1 sequence (P18507 whole entry)
T2 sequence (P28472 whole entry): T1 sequence (P28472 whole entry)

[3] = biological target: T3, GABA-A receptor; alpha-3/beta-3/gamma-2 (Homo sapiens, UniProt P18507+P28472+P34903); assay: Inhibition of [3H]Ro-151788 binding to recombinant human gamma-aminobutyric-acid A receptor alpha-3-beta-3-gamma-2 subtype expressed in L (tk-) cells
T3 sequence (P18507 whole entry): T1 sequence (P18507 whole entry)
T3 sequence (P28472 whole entry): T1 sequence (P28472 whole entry)
T3 sequence (P34903 whole entry): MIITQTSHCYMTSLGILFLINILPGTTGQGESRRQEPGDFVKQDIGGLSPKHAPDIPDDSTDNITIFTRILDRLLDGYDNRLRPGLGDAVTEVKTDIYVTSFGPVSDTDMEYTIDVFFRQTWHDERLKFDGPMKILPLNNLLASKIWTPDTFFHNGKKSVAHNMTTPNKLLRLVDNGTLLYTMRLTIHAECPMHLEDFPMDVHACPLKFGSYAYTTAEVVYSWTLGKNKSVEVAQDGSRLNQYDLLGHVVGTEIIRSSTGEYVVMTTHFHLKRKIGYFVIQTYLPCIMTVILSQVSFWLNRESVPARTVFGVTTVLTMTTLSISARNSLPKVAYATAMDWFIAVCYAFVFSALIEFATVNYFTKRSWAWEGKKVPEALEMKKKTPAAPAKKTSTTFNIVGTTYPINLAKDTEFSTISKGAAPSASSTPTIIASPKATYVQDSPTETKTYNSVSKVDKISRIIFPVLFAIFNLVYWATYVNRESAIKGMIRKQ

[4] = biological target: T4, GABA-A receptor; alpha-5/beta-3/gamma-2 (Homo sapiens, UniProt P18507+P28472+P31644); assay: Inhibition of [3H]Ro-151788 binding to recombinant human gamma-aminobutyric-acid A receptor alpha-5-beta-3-gamma-2 subtype expressed in L (tk-) cells
T4 sequence (P18507 whole entry): T1 sequence (P18507 whole entry)
T4 sequence (P28472 whole entry): T1 sequence (P28472 whole entry)
T4 sequence (P31644 whole entry): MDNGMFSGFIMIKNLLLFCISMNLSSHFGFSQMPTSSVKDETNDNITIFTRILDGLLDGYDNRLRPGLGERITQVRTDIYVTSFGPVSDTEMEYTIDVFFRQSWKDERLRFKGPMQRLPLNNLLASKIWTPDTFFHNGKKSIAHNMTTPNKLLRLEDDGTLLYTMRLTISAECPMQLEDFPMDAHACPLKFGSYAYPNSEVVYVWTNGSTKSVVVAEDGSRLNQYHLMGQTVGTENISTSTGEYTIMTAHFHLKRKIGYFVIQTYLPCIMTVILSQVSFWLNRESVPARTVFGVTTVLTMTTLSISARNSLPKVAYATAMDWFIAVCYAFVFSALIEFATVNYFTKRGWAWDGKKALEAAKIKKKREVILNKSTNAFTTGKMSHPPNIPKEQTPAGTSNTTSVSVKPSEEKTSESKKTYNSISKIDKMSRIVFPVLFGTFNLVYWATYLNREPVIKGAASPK

[5] = biological target: GABA-A receptor; alpha-1/beta-3/gamma-2 (Homo sapiens) (UniProt P14867+P18507+P28472); assay: Efficacy was measured as modulation of the current in response to GABA at hGABA alpha-1-beta-3-gamma-2 receptor expressed in Xenopus oocytes; conditions: Oocyte
Summary of the method: (§1)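 Two-electrode voltage clamp on Xenopus oocytes expressing each receptor combination. […] Value is percent increase or decrease of the EC20 GABA current.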

[6] = biological target: GABA-A receptor; alpha-2/beta-3/gamma-2 (Homo sapiens) (UniProt P18507+P28472+P47869); assay: Efficacy was measured as modulation of the current in response to GABA at hGABA alpha-2-beta-3-gamma-2 receptor expressed in Xenopus oocytes; conditions: Oocyte; summary of the method: as §1
[7] = biological target: GABA-A receptor; alpha-3/beta-3/gamma-2 (Homo sapiens) (UniProt P18507+P28472+P34903); assay: Efficacy was measured as modulation of the current in response to GABA at hGABA alpha-3-beta-3-gamma-2 receptor expressed in Xenopus oocytes; conditions: Oocyte; summary of the method: as §1
[8] = biological target: GABA-A receptor; alpha-5/beta-3/gamma-2 (Homo sapiens) (UniProt P18507+P28472+P31644); assay: Efficacy was measured as modulation of the current in response to GABA at hGABA alpha-5-beta-3-gamma-2 receptor expressed in Xenopus oocytes; conditions: Oocyte; summary of the method: as §1

Ki [1]: 0.016 µM
Ki [2]: 0.031 µM
Ki [3]: 0.008 µM
Ki [4]: 0.0021 µM
Efficacy [5]: 26%
Efficacy [6]: 16%
Efficacy [7]: 88%
Efficacy [8]: 26%
Structure (SMILES): Cn1cnc(COc2nn3c(-c4ccccc4)nnc3c3c2C2CCC3CC2)n1
